# Assay outcomes from PubChem BioAssay.
# Rows were chosen to be rich in hits. Some 2.6% of all compounds tested hit in one or more screens of this group.
# TbMetRS inhib: blocks T. brucei methionyl-tRNA synthetase activity; purified T. brucei MetRS, ATP depletion, Kinase-Glo luminescence; AID 624268; actives 0.4% (n = 360,000); inhibition, % at 11.9 µM;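 active = inhibition above a per-plate cutoff of the control wells' mean inhibition plus 3 SD, cut at about 5.5% in these data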
#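 assay system = parasite MetRS enzyme | timing = 15 min preincubation, 2 h reaction, all 25 °C | evaluation = percent inhibition relative to median high and low control wells | medium = HEPES buffer containing pyrophosphatase, BSA, spermine, DTT | compound = single dose, 11.9 µM final nominal, 0.9% final DMSO | detection = Kinase-Glo luminescence, ATP depletion format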
# MC4R ag barr: agonists of human melanocortin 4 receptor (MC4R) beta-arrestin. U2OS MC4R beta-arrestin complementation, luminescence; percent of melanotan II response, DMSO zero. activation, % at 8.9 µM. P32245. actives 0.98% (n = 360,000);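 active = activation above a per-plate cutoff, the mean activation of sample wells on that plate plus 3 SD, cut at about 8% in these data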
# MC4R antagonist: antagonists of human melanocortin 4 receptor (MC4R); AID 540295; P32245; inhibition, % at 6.5 µM; MC4R-expressing cells, MTII-stimulated cAMP, LANCE TR-FRET; actives 0.48% (n = 360,000);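 active = inhibition above its plate's cutoff, the mean of tested wells on that plate plus 3 SD, cut at about 29% in these data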
#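 Test system: U2OS cells stably expressing human melanocortin 4 receptor (MC4R); also added: Melanotan II challenge; compound: 6.5 µM single dose; timing: 30-min compound preincubation, 1-h Melanotan II challenge, 1-h detection, room temperature; signal: Eu-cAMP/anti-cAMP TR-FRET, emission 671 nm; repeats: one well per compound, no replicates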
# ABCB6 inh MLPCN: human ABCB6 transporter inhibition; Q9NP58; K562-ABCB6 porphyrin accumulation, flow cytometry, 1 h; hits give low values; fluorescence ratio to DMSO, % at 10 µM; actives 0.19% (n = 360,000);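 active = fluorescence ratio to DMSO below 75%, the collection mean minus 3 SD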;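 note: signal is porphyrin accumulated inside mitochondria; lower ratio means ABCB6 inhibition with less porphyrin fluorescence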
# Target sequence (Q9NP58 whole entry, looked up): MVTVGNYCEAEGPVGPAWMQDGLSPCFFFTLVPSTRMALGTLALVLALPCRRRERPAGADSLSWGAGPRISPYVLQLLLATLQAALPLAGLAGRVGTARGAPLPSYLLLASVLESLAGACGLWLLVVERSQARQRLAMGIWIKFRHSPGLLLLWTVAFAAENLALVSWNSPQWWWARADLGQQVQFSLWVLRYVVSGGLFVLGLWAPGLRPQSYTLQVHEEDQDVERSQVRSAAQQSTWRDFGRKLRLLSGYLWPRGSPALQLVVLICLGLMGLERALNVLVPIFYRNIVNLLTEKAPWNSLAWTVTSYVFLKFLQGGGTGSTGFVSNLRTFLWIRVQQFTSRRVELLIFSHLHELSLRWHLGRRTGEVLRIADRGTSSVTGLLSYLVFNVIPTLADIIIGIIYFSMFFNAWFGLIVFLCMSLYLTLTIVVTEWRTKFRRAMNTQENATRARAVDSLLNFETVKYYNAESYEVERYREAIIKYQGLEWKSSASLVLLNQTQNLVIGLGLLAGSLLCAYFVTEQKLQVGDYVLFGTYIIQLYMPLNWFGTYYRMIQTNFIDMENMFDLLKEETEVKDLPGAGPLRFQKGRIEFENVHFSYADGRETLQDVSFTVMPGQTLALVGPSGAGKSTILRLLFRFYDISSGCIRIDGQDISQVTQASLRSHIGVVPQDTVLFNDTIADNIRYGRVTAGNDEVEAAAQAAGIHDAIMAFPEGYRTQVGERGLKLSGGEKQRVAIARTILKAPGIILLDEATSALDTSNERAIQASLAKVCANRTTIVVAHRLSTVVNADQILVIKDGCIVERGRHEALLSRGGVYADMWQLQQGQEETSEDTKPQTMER
# Exocytosis inh: lytic granule exocytosis inhibition | TALL-104 LAMP-1 surface exposure, flow cytometry; cells stimulated with thapsigargin and PMA | inhibition, % at 10 µM | actives 0.66% (n = 360,000);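 active = inhibition above about 55%, limit read from the data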
# hiPSC survival: enhancers of human iPSC single-cell survival. survival enhancement, % at 20 µM. actives 0.044% (n = 360,000). AID 602274. hiPSC single-cell survival, ATPlite luminescence; 100% = ROCK inhibitor wells, 0% = DMSO; in the data active = survival enhancement above about 18%;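 note: cells exposed to compounds for 16 hours before the ATP read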
# Exocytosis CP01: lytic granule exocytosis inhibition. shares compounds with Exocytosis inh. TALL-104 cells, LAMP-1 externalization, flow cytometry; stimulated with PMA plus thapsigargin. inhibition, % at 10 µM. actives 11% (n = 1,500); in the data active = inhibition above about 60%
# A number is an active result; n = inactive; x = not tested or not shown.
SMILES,TbMetRS inhib,MC4R ag barr,MC4R antagonist,ABCB6 inh MLPCN,Exocytosis inh,hiPSC survival,Exocytosis CP01
COC(=O)Nc1nc2c(C)cccc2s1,n,n,n,n,n,n,x
CC(=O)Nc1ccc(S(=O)(=O)Oc2ccccc2N2C(=O)C3C4CCC(C4)C3C2=O)cc1 (centres undefined),n,n,n,n,n,n,x
COc1ccc(CC(=O)NCC2CCCN(Cc3ccc(OC(F)(F)F)cc3)C2)cc1 (centres undefined),n,n,n,n,66,n,n
COc1ccc(C(=O)NNC(=O)c2ccc3ccccc3n2)cc1,n,n,n,n,n,n,x
COC(=O)c1cc(NC(=O)CN(c2ccccc2OC)S(=O)(=O)c2ccccc2)ccc1Cl,n,n,n,n,68,n,n
COc1ccc(C(=O)N(CCc2ccccc2)Cc2cccs2)c(OC)c1,n,n,n,n,63.6,n,n
O=C(CCc1ccccc1)N1CCN(Cc2ccc(F)cc2Cl)CC1,n,n,n,n,n,n,x
O=C(COC(=O)c1cncc(Br)c1)NCc1ccc2c(c1)OCO2,n,n,n,n,n,n,x
Cc1cc2nc(/C(C#N)=C\c3ccc(-c4ccccc4C(=O)O)o3)[nH]c2cc1C,n,n,n,n,n,n,x
O=C(NC(=O)N1CCN(C(c2ccccc2)c2ccccc2)CC1)c1ccccc1,n,n,n,n,n,n,x
C/C(=N\Nc1cc(C)nc(-c2ccccc2O)n1)c1ccccc1,n,n,n,n,n,n,x
Cc1nc(-c2ccc(Cl)cc2)sc1C1(C)CC(c2ccccc2)=NO1 (centres undefined),n,n,n,n,83,n,n
O=C(CSc1ncn(-c2ccccc2)n1)Nc1nc(-c2ccccc2)cs1,n,n,n,n,n,n,x
COc1ccccc1CNC(=S)Nc1ccc(F)cc1,n,n,n,n,n,n,x
COc1cc(CN2CCC(C(=O)NCCC(C)C)CC2)ccc1OCc1ccccc1,n,n,n,n,63.3,n,n
CC[C@@H]1C(=O)[C@H](Cc2ccccc2)[C@H]2CCCC(=O)N3CC[C@@H]1[C@@H]23,n,n,n,n,63,n,n
CCOC(=O)N1CCN(CC(O)COc2cc(C)cc(C)c2)CC1 (centres undefined),n,n,n,n,n,n,x
COc1cc(/C=C/C(=O)OCC(=O)NCCc2ccccc2)cc(OC)c1OC,n,n,n,n,n,n,x
CCC1=C2CC[C@H]3C(=O)N(C)C(=O)[C@H]3[C@H]2[C@@]2(Cc3ccccc3)C(=NCC(=O)OC)OC(=O)N2C1=O,n,n,n,n,84,n,n
COc1cccc(-c2cnc3c(NC=O)cc(-c4ccccc4)cn23)c1,n,n,n,n,97,n,70
C[C@H](NC(=O)c1ncn2c1C(=O)N[C@@H](C)C2)c1ccccc1,n,n,n,n,n,n,x
COc1ccc(CC(=O)Nc2cccc(-c3nnc(-c4cccc(C)c4)o3)c2)cc1OC,n,n,n,n,n,n,x
Clc1cccc(C2Nc3cccc4cccc(c34)N2)c1Cl,n,n,n,n,93.2,n,n
CN(Cc1ccccc1)c1ncnc2sccc12,n,n,n,n,57,n,n
Fc1ccc(CNC2CCN(Cc3ccccc3)CC2)cc1,n,n,n,n,62,n,n
SMILES,TbMetRS inhib,MC4R ag barr,MC4R antagonist,ABCB6 inh MLPCN,Exocytosis inh,hiPSC survival,Exocytosis CP01
Cc1ccc(CN(C)C(=O)c2c(C)nn(-c3ccccc3)c2C)cc1,n,n,n,n,67,n,n
CC(C)C(=O)N1CCCC1(C)C(=O)NCc1ccccn1 (centres undefined),n,n,n,n,n,n,x
Cc1c(/C=N/NC(=O)c2ccc(O)cc2)c2ccccn2c1C(=O)c1ccc(F)cc1,n,n,n,n,n,n,x
CCOC(=O)c1ccccc1NC(=O)CSc1ccc(-c2ccccn2)nn1,n,n,n,n,106,n,n
COc1ccccc1Cc1c(-c2ccco2)nc2c3ccccc3ccn12,n,x,x,n,76,n,n
COC(=O)c1ccc(Cn2nnc3c(=O)[nH]c(C4CCCN(S(=O)(=O)c5ccccc5Cl)C4)nc32)cc1 (centres undefined),n,n,n,n,57,n,n
CC1CCN(CC(=O)N2CC(=O)Nc3ccccc32)CC1,n,n,n,n,n,n,x
Cc1ccc(S(=O)(=O)N(C)C[C@@H]2OCCCC[C@H](C)Oc3ccc(NC(=O)Nc4ccc(F)cc4)cc3C(=O)N([C@H](C)CO)C[C@H]2C)cc1,n,n,n,n,n,n,x
C=CCc1ccccc1OCC(O)CN1CCN(CCN2C(=O)c3cccc4cccc(c34)C2=O)CC1 (centres undefined),n,n,n,n,n,n,x
CCN(CC)c1ccc2cc(-c3nc(-c4cc5ccccc5oc4=O)cs3)c(=O)oc2c1,n,n,n,n,81,n,n
C=C1c2nc3ccccc3n2C=C(c2ccc(C)cc2)N1c1ccccc1,n,n,n,n,90.1,n,n
Fc1cccc(-c2cncc(N3CCN(CCN4CCCC4)CC3)n2)c1,n,n,n,n,59,n,n
Cc1ccc2c(CN(C)Cc3ccc(Cl)cc3Cl)cc(=O)oc2c1,n,n,n,n,67,n,n
COc1cc(NC(=O)c2cccc3c2C(=O)N(C2CCCCC2)C3)cc(OC)c1OC,n,n,n,n,94,n,n
CCCCN1C(=N)N([C@@H](C)CN2CCC[C@H]2CN2C(N)=NC[C@H]2C(C)C)C[C@H]1[C@H](C)CC,n,n,n,n,n,n,x
Cc1ccc(NC(=O)CN(C)CC(=O)Nc2ccc(N3CCOCC3)cc2)cc1F,n,n,n,n,99,n,n
COc1ccc(N2C(=O)CC(Sc3nc4ccccc4s3)C2=O)cc1OC (centres undefined),n,n,n,n,n,n,x
CCC(C)(O)C(=O)N[C@H]1CCCN1C(=O)/C=C/c1ccccc1 (some centres undefined),n,n,n,n,59,n,n
CCCN(C(=O)COc1ccc(Cl)cc1Cl)c1c(N)n(Cc2ccccc2)c(=O)[nH]c1=O,n,n,n,n,83,n,n
Fc1cccc(NC(=S)N2CCc3ccccc32)c1,n,n,n,n,64.0,n,n
COc1ccccc1N1CCN(CC(=O)NCC2CCCO2)CC1 (centres undefined),n,n,n,n,58,n,n
O=C(NCCSCc1ccco1)Nc1cccc(Cl)c1,n,n,n,n,n,n,x
CC(=O)C1C(=O)CC(C)(O)C(C(C)=O)C1c1ccccc1 (centres undefined),n,n,n,n,n,n,x
O=C(NC1=NCCS1)c1ccccc1OCc1ccc(F)cc1,n,n,n,n,n,n,x
CC1CCN(c2c(NCc3ccc(C(=O)N4c5ccccc5CC4C)cc3)c(=O)c2=O)CC1 (centres undefined),n,n,n,n,n,n,x
